Active and inactive are the calls of the source.
Columns and labels:
Mus musculus [1] = experiment: Anticonvulsant activity in Kunming mouse assessed as protection against maximal electroshock-induced seizures at 30 mg/kg, ip measured after 0.5 hr; format: functional, organism-based; parameters: dose 30 mg/kg
Outline: (§1)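 Male Kunming mice (20 ± 2.0 g) were dosed ip at 30, 100 and 300 mg/kg as a suspension in 0.5% methylcellulose, one to four mice per dose. A 60-Hz, 50-mA current was applied through corneal electrodes for 0.25 s at 0.5 h and 4.0 h after dosing. Absence of hindlimb tonic extension counted as protection. The value is the minimal dose protecting half or more of the mice.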

Mus musculus [2] = experiment: Anticonvulsant activity in Kunming mouse assessed as protection against maximal electroshock-induced seizures at 30 mg/kg, ip measured after 4 hrs; format: functional, organism-based; parameters: dose 30 mg/kg; outline: as §1
Mus musculus [3] = experiment: Anticonvulsant activity in Kunming mouse assessed as protection against subcutaneous pentylenetetrazol-induced clonic seizures at 300 mg/kg, ip measured after 0.5 hrs; format: functional, organism-based; parameters: dose 300 mg/kg
Outline: (§2)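 Male Kunming mice (20 ± 2.0 g) received ip doses of 30, 100 or 300 mg/kg as a suspension in 0.5% methylcellulose, one to four mice per dose. Pentylenetetrazole in 0.9% saline was injected subcutaneously. Protection meant failure to show even a threshold seizure (a single clonic spasm lasting at least 5 s), read at 0.5 h and 4.0 h. Activity was scored as the minimal dose protecting half or more of the mice.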

Mus musculus [4] = experiment: Anticonvulsant activity in Kunming mouse assessed as protection against subcutaneous pentylenetetrazol-induced clonic seizures at 100 mg/kg, ip measured after 4 hrs; format: functional, organism-based; parameters: dose 100 mg/kg; outline: as §2
Mus musculus [5] = experiment: Neurotoxicity in Kunming mouse at 300 mg/kg, ip after 0.5 hr by rotorod test; format: toxicity, organism-based; parameters: dose 300 mg/kg, route intraperitoneal; conditions: in vivo
Outline: (§3)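 Trained male Kunming mice were given ip doses of 30, 100 or 300 mg/kg, one to four per dose. They were placed on a 1 in. knurled rod rotating at 6 rpm, and examined at 0.5 h and 4.0 h. Neurotoxicity was inability to keep balance for at least 1 min in each of four trials. The value is the minimal dose giving toxicity in half or more of the mice.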

Mus musculus [6] = experiment: Anticonvulsant activity in ip dosed Kunming mouse assessed as protection against maximal electroshock-induced seizures; format: functional
Mus musculus [7] = experiment: Anticonvulsant activity in ip dosed Kunming mouse assessed as protection against subcutaneous pentylenetetrazol-induced clonic seizures; format: functional
[8] = Neurotoxicity in ip dosed Kunming mouse measured 30 mins post compound administration by rotorod test; format: toxicity, organism-based; conditions: in vivo
Mus musculus [9] = species on record: Mus musculus; experiment: Protective index, ratio of TD50 for neurotoxicity in Kunming mouse to ED50 for protection against MES-induced seizures in Kunming mouse; format: functional
Mus musculus [10] = experiment: Protective index, ratio of TD50 for neurotoxicity in Kunming mouse to ED50 for protection against subcutaneous pentylenetetrazol-induced clonic seizures in Kunming mouse; format: functional
Mus musculus [11] = experiment: Neurotoxicity in Kunming mouse at 300 mg/kg, ip after 4 hrs by rotorod test; format: toxicity, organism-based; parameters: dose 300 mg/kg, route intraperitoneal; conditions: in vivo; outline: as §3
Mus musculus [12] = experiment: Anticonvulsant activity in Kunming mouse assessed as protection against maximal electroshock-induced seizures at 300 mg/kg, ip measured after 0.5 hr; format: functional, organism-based; parameters: dose 300 mg/kg; outline: as §1
Mus musculus [13] = experiment: Anticonvulsant activity in Kunming mouse assessed as protection against maximal electroshock-induced seizures at 300 mg/kg, ip measured after 4 hrs; format: functional, organism-based; parameters: dose 300 mg/kg; outline: as §1
Mus musculus [14] = experiment: Anticonvulsant activity in Kunming mouse assessed as protection against subcutaneous pentylenetetrazol-induced clonic seizures at 300 mg/kg, ip measured after 4 hrs; format: functional, organism-based; parameters: dose 300 mg/kg; outline: as §2
Mus musculus [15] = experiment: Neurotoxicity in Kunming mouse at 100 mg/kg, ip after 0.5 hr by rotorod test; format: toxicity, organism-based; parameters: dose 100 mg/kg, route intraperitoneal; conditions: in vivo; outline: as §3
Mus musculus [16] = experiment: Neurotoxicity in Kunming mouse at 100 mg/kg, ip after 4 hrs by rotorod test; format: toxicity, organism-based; parameters: dose 100 mg/kg, route intraperitoneal; conditions: in vivo; outline: as §3
Mus musculus [17] = experiment: Anticonvulsant activity in Kunming mouse assessed as protection against maximal electroshock-induced seizures at 100 mg/kg, ip measured after 0.5 hr; format: functional, organism-based; parameters: dose 100 mg/kg; outline: as §1
Mus musculus [18] = experiment: Anticonvulsant activity in Kunming mouse assessed as protection against maximal electroshock-induced seizures at 100 mg/kg, ip measured after 4 hrs; format: functional, organism-based; parameters: dose 100 mg/kg; outline: as §1
Mus musculus [19] = experiment: Anticonvulsant activity in Kunming mouse assessed as protection against subcutaneous pentylenetetrazol-induced clonic seizures at 100 mg/kg, ip measured after 0.5 hrs; format: functional, organism-based; parameters: dose 100 mg/kg; outline: as §2

Row | SMILES | Activity (Mus musculus [3]) | Activity (Mus musculus [5]) | Activity (Mus musculus [11]) | Activity (Mus musculus [12]) | Activity (Mus musculus [13]) | Activity (Mus musculus [14]) | further results
1 | CCOC(=O)C1(NC(=O)NNC(=O)c2ccc(C(F)(F)F)cc2)CC1(C)C (stereo unspecified) | Active | Non-toxic | Non-toxic | – | – | – | Activity (Mus musculus [1]): Active; Activity (Mus musculus [2]): Active; Activity (Mus musculus [4]): Active; ED50 (Mus musculus [6]): 9.8 mg/kg; ED50 (Mus musculus [7]): 58.4 mg/kg; TD50 at 0.5 h [8]: 332 mg/kg; Ratio TD50/ED50 (Mus musculus [9]): 33.9; Ratio TD50/ED50 (Mus musculus [10]): 5.9
2 | CCOC(=O)C1(NC(=O)NNC(=O)c2ccncc2)CC1(C)C (stereo unspecified) | inactive | – | Toxic | inactive | Active | inactive | Activity (Mus musculus [15]): Toxic
3 | O=C1NC(=O)C(c2ccccc2)(c2ccccc2)N1 [PHENYTOIN] | inactive | – | – | – | – | inactive | Activity (Mus musculus [1]): Active; Activity (Mus musculus [2]): Active; Activity (Mus musculus [15]): Toxic; ED50 (Mus musculus [7]): > 300 mg/kg; Activity (Mus musculus [16]): Toxic
4 | CCOC(=O)C1(NC(=O)NNC(=O)c2ccco2)CC1(C)C (stereo unspecified) | inactive | – | Toxic | inactive | Active | inactive | Activity (Mus musculus [15]): Toxic
5 | CCOC(=O)C1(NC(=O)NNC(=O)c2cccc(C)c2)CC1(C)C (stereo unspecified) | inactive | Non-toxic | Non-toxic | – | inactive | inactive | Activity (Mus musculus [17]): Active
6 | CCOC(=O)C1(NC(=O)NNC(=O)c2ccccc2C)CC1(C)C (stereo unspecified) | – | Non-toxic | Non-toxic | – | – | inactive | Activity (Mus musculus [17]): Active; Activity (Mus musculus [18]): Active; Activity (Mus musculus [19]): Active
7 | CCOC(=O)C1(NC(=O)NNC(=O)c2ccc(CC)cc2)CC1(C)C (stereo unspecified) | Active | Non-toxic | Non-toxic | Active | Active | inactive | –
8 | CCC1(C)CC(=O)NC1=O (stereo unspecified) [ETHOSUXIMIDE] | – | Non-toxic | Non-toxic | inactive | inactive | Active | Activity (Mus musculus [19]): Active
9 | CCOC(=O)C1(NC(=O)NNC(=O)c2cccnc2)CC1(C)C (stereo unspecified) | inactive | – | Toxic | inactive | inactive | Active | Activity (Mus musculus [15]): Toxic
10 | CCCC(CCC)C(=O)O [VALPROIC ACID] | – | – | – | – | – | – | ED50 (Mus musculus [7]): 149 mg/kg
11 | CCOC(=O)C1(NC(=O)NNC(=O)c2ccc(C)cc2)CC1(C)C (stereo unspecified) | inactive | Non-toxic | Toxic | – | inactive | Active | Activity (Mus musculus [17]): Active
12 | CCC1(c2ccccc2)C(=O)NC(=O)NC1=O [PHENOBARBITAL] | – | – | – | – | – | – | ED50 (Mus musculus [6]): 21.8 mg/kg; ED50 (Mus musculus [7]): 13.2 mg/kg
13 | CCOC(=O)C1(NC(=O)NNC(=O)c2ccc(OC)cc2)CC1(C)C (stereo unspecified) | – | Non-toxic | Non-toxic | Active | Active | inactive | Activity (Mus musculus [19]): Active
14 | CCOC(=O)C1(NC(=O)NNC(=O)c2ccccc2Cl)CC1(C)C (stereo unspecified) | Active | Non-toxic | Toxic | – | Active | inactive | Activity (Mus musculus [17]): Active
15 | CCOC(=O)C1(NC(=O)NNC(=O)c2ccc(Br)cc2)CC1(C)C (stereo unspecified) | inactive | Non-toxic | Toxic | – | inactive | inactive | Activity (Mus musculus [17]): Active
16 | CCOC(=O)C1(NC(=O)NNC(=O)c2ccc(OC)c(OC)c2)CC1(C)C (stereo unspecified) | inactive | Non-toxic | Toxic | Active | Active | inactive | –
17 | CCOC(=O)C1(NC(=O)NNC(=O)c2ccc(C(C)(C)C)cc2)CC1(C)C (stereo unspecified) | Active | Non-toxic | Toxic | – | inactive | inactive | Activity (Mus musculus [17]): Active
18 | CCOC(=O)C1(NC(=O)NNC(=O)c2cc(OC)c(OC)c(OC)c2)CC1(C)C (stereo unspecified) | inactive | Toxic | Non-toxic | Active | Active | inactive | –
19 | CCOC(=O)C1(NC(=O)NNC(=O)c2cccs2)CC1(C)C (stereo unspecified) | Active | – | Toxic | inactive | – | Active | Activity (Mus musculus [18]): Active; Activity (Mus musculus [15]): Toxic
20 | CCOC(=O)C1(NC(=O)NNC(=O)c2ccc(F)cc2)CC1(C)C (stereo unspecified) | Active | Non-toxic | Non-toxic | – | Active | inactive | Activity (Mus musculus [17]): Active
21 | CCOC(=O)C1(NC(=O)NNC(=O)c2ccccc2Br)CC1(C)C (stereo unspecified) | Active | Non-toxic | Non-toxic | Active | – | Active | Activity (Mus musculus [2]): Active
22 | CCOC(=O)C1(NC(=O)NN2C(=O)c3ccccc3C2=O)CC1(C)C (stereo unspecified) | – | Non-toxic | Non-toxic | – | – | Active | Activity (Mus musculus [1]): Active; Activity (Mus musculus [18]): Active; Activity (Mus musculus [19]): Active; ED50 (Mus musculus [6]): 23.6 mg/kg; ED50 (Mus musculus [7]): 213 mg/kg; TD50 at 0.5 h [8]: 352 mg/kg; Ratio TD50/ED50 (Mus musculus [9]): 14.9; Ratio TD50/ED50 (Mus musculus [10]): 1.7
23 | NC(=O)N1c2ccccc2C=Cc2ccccc21 [CARBAMAZEPINE] | – | – | – | – | – | – | ED50 (Mus musculus [6]): 8.8 mg/kg; ED50 (Mus musculus [7]): > 100 mg/kg
24 | CCOC(=O)C1(NC(=O)NNC(=O)c2ccc(N(C)C)cc2)CC1(C)C (stereo unspecified) | inactive | Non-toxic | Toxic | Active | Active | inactive | –
25 | CCOC(=O)C1(NC(=O)NNC(=O)c2ccccc2)CC1(C)C (stereo unspecified) | Active | Toxic | Non-toxic | Active | inactive | inactive | –
26 | CCOC(=O)C1(NC(=O)NNC(=O)c2ccc([N+](=O)[O-])cc2)CC1(C)C (stereo unspecified) | inactive | Non-toxic | Toxic | – | inactive | inactive | Activity (Mus musculus [17]): Active
27 | CCOC(=O)C1(NC(=O)NNC(=O)c2ccc(Cl)cc2)CC1(C)C (stereo unspecified) | inactive | Non-toxic | Toxic | – | Active | Active | Activity (Mus musculus [1]): Active; ED50 (Mus musculus [6]): 20.1 mg/kg; ED50 (Mus musculus [7]): 335 mg/kg; TD50 at 0.5 h [8]: 382 mg/kg; Ratio TD50/ED50 (Mus musculus [9]): 19; Ratio TD50/ED50 (Mus musculus [10]): 1.1
28 | CCOC(=O)C1(NC(=O)NNC(=O)c2ccccc2F)CC1(C)C (stereo unspecified) | inactive | Non-toxic | Toxic | Active | inactive | inactive | –

Source: ChEMBL document CHEMBL2040803, “Synthesis and anticonvulsant activity of ethyl 1-(2-arylhydrazinecarboxamido)-2,2-dimethylcyclopropanecarboxylate derivatives” (Eur J Med Chem, 2012)
